Laboratory results as given in ChEMBL document CHEMBL2021818, “Novel desosamine-modified 14- and 15-membered macrolides without antibacterial activity” (2012).

Legend:
Assay type in all cases: functional
Haemophilus influenzae = assay: Antibacterial activity against Haemophilus influenzae ATCC 49247 after 24 hrs at 37 degC by CLSI protocol based microdilution method; details: ATCC 49247, 24 h
In short: (§1)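 Macrolide-susceptible strains, broth microdilution MIC per CLSI. Media: Mueller–Hinton broth (MHB) for S. aureus and M. catarrhalis, MHB plus 5% horse serum for streptococci, Haemophilus test medium for H. influenzae. Compounds dissolved in DMF (5 mg/mL stock) and serially twofold diluted in medium over 64 to 0.125 µg/mL. MIC read after 24 h incubation at 37 °C.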

Moraxella catarrhalis = assay: Antibacterial activity against Moraxella catarrhalis ATCC 23246 after 24 hrs at 37 degC by CLSI protocol based microdilution method; details: ATCC 23246, 24 h; in short: as §1
Streptococcus pneumoniae = assay: Antibacterial activity against Streptococcus pneumoniae ATCC […] after 24 hrs at 37 degC by CLSI protocol based microdilution method; in short: as §1
Staphylococcus aureus = assay: Antibacterial activity against Staphylococcus aureus ATCC 13709 after 24 hrs at 37 degC by CLSI protocol based microdilution method; details: ATCC 13709, 24 h; in short: as §1
Streptococcus pyogenes = assay: Antibacterial activity against Streptococcus pyogenes ATCC 700294 after 24 hrs at 37 degC by CLSI protocol based microdilution method; details: ATCC 700294, 24 h; in short: as §1

Measured: MIC

CC[C@H]1OC(=O)[C@H](C)[C@@H](O[C@H]2C[C@@](C)(OC)[C@@H](O)[C@H](C)O2)[C@H](C)[C@@H](O[C@@H]2O[C@H](C)C[C@H]3[C@H]2OC(=O)N3CC)[C@](C)(OC)C[C@@H](C)C(=O)N[C@H](C)[C@@H](O)[C@]1(C)O
> 64 µg/mL: all assays above

CC[C@H]1OC(=O)[C@H](C)[C@@H](O[C@H]2C[C@@](C)(OC)[C@@H](O)[C@H](C)O2)[C@H](C)[C@@H](O[C@@H]2O[C@H](C)C[C@H](N)[C@H]2O)[C@](C)(OC)C[C@@H](C)C(=O)N[C@H](C)[C@@H](O)[C@]1(C)O
> 64 µg/mL: all assays above

CC[C@H]1OC(=O)[C@H](C)[C@@H](O[C@H]2C[C@@](C)(OC)[C@@H](O)[C@H](C)O2)[C@H](C)[C@@H](O[C@@H]2O[C@H](C)C[C@H]3[C@H]2OC(=O)N3C)[C@](C)(O)C[C@@H](C)CN(C)[C@H](C)[C@@H](O)[C@]1(C)O
> 64 µg/mL: all assays above

CC[C@H]1OC(=O)[C@H](C)[C@@H](O[C@H]2C[C@@](C)(OC)[C@@H](O)[C@H](C)O2)[C@H](C)[C@@H](O[C@@H]2O[C@H](C)C[C@H]3[C@H]2OC(=O)N3C)[C@](C)(OC)C[C@@H](C)C(=O)N[C@H](C)[C@@H](O)[C@]1(C)O
> 64 µg/mL: all assays above
